Bioassay records: PubChem, several laboratories
pCIP destab – compounds decreasing mouse p/CIP protein stability; Q05BA5; F442A p/CIP-EGFP cells, EGFP fluorescence, 16 h; decrease of EGFP signal, % at 10 µM; 0.01% of 290,000 active;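 active means EGFP signal decrease of at least 30% at 10 µM or well 3 SD below plate mean, unless failing retest; inactive means the rest, including hits failing retest or dose response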
PP1 counter – PP1-alpha (human) inhibition in PP5 counter-screen | purified PP1alpha, OMFP fluorescence | inhibition, % at 6.7 µM | 0.9% of 320,000 active | P62136;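 active means inhibition above the mean inhibition of all tested compounds plus 3 SD, computed separately for each screening campaign, cut at about 15% in these data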
UBC13 inh – human UBC13 polyubiquitination inhibition. inhibition, % at 20 µM. AID 485273. 0.47% of 330,000 active. UBC13 polyubiquitin chain formation, TR-FRET; in the data active means inhibition above about 45%, passing the limit was not always enough
AI-2 QS modul – modulators of Vibrio harveyi AI-2 quorum sensing system | Vibrio harveyi JMH597 AI-2 luminescence/OD600 ratio, 9 h; hits give low values; strain lacks LuxN and CqsS sensors; 0 = neutral-control median | activity change, % at 7.5 µM | 0.4% of 300,000 active; in the data active means activity change below about -75%, passing the limit was not always enough;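 further: luminescence divided by OD600 gain over 9 h not by final OD600 alone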
T cruzi inh – blocks replication of Trypanosoma cruzi; 1.4% of 300,000 active; inhibition, % (concentration not given with the values); T. cruzi beta-gal in NIH3T3, luminescence, 90 h;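 active means mean inhibition across valid replicates above about 55%, limit read from the data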;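 further: signal also drops with host cell toxicity which is not excluded here; higher percent means less beta-gal luminescence so fewer parasites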
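Read-out: Parasite load inhibition, % | Test system: Mouse NIH/3T3 fibroblasts infected with β-gal-expressing T. cruzi Tulahuen C4 | Amount: 5,000 cells/well | Medium: DMEM, 2% fetal bovine serum | Signal: GalScreen β-gal luminescence, detergent lysis, 60 min | Timing: 3 h attach, ≥90 h co-culture | Also added: Tulahuen C4 trypomastigotes, 5000/well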
PP1 confirm – confirmation of human PP1 phosphatase inhibitors | purified PP1alpha, OMFP substrate fluorescence | 52% of 1,900 active | inhibition, % at 6.7 µM | AID 2358 | shares compounds with PP1 counter;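 active means mean PP1 inhibition above a set limit taken from the earlier primary screen, cut at about 15% in these data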
PP5 counter – PP5 phosphatase inhibition, counter-screen for PP1 inhibitors; purified PP5c, OMFP fluorescence; AID 2360; 4% of 1,900 active; inhibition, % at 6.7 µM; shares compounds with PP1 counter;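 active means mean PP5 inhibition over triplicate wells above about 9.5% taken from the earlier PP1 screen, limit read from the data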
Target sequence (P53041 whole entry, looked up): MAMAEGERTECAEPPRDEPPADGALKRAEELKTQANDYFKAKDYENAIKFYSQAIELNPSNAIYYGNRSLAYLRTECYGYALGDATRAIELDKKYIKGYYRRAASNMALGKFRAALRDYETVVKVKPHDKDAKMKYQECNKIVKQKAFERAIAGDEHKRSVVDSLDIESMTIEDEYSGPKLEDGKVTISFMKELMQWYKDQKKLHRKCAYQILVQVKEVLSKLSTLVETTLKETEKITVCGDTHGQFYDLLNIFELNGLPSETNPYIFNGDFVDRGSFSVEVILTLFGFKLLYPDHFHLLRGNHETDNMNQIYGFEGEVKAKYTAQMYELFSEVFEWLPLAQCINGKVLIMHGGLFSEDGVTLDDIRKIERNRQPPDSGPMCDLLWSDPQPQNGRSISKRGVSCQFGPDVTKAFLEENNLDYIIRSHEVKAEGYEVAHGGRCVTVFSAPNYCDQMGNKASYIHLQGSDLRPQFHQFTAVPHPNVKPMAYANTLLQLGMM
Casp3 counter – counter-screen for UBC13 inhibitors: human caspase-3 inhibition; shares compounds with UBC13 inh; Recombinant caspase-3, Caspase-Glo 3/7 luminescence, 60 min; inhibition, % at 20 µM; 4% of 1,400 active;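 active means mean inhibition across replicates above about 26%, limit read from the data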
UBC13 confirm – human UBC13 polyubiquitin inhibition, confirmed; shares compounds with UBC13 inh; UBC13 polyubiquitination, TR-FRET, biochemical; inhibition, % at 10 µM; 68% of 1,400 active; AID 488859; in the data active means inhibition above about 45%
Each line names hits and unclear results; the compound was inactive in the other large screens (follow-up assays come after a bar, where shown). Hits are enriched below; roughly 2.8% of the tested compounds scored in any of these assays.

COc1ccccc1CCNCc1cccc(C(F)(F)F)c1	UBC13 inh 52 | Casp3 counter inactive | UBC13 confirm inactive
O=c1c2ccccc2nc(-c2cccs2)n1-c1ccccc1	none
CCN(CC)CCCNC(=O)c1c(O)c2ccccc2n(Cc2ccccc2)c1=O	UBC13 inh 53 | Casp3 counter inactive | UBC13 confirm 74
Cc1cc(C=O)c(C)n1C1CC1	none
COc1ccc(CCNCc2cccc(C(F)(F)F)c2)cc1OC	none
O=C(N/N=C/c1c(O)n(Cc2ccc(F)cc2)c(=O)[nH]c1=O)c1ccccc1O	PP1 counter 21 | PP1 confirm inactive | PP5 counter inactive
CCN1C[C@]2(CO)CC[C@H](OC)[C@@]34C5C[C@H]6[C@H](OC)C5[C@](O)(C[C@H]6OC)[C@@H](C(OC)C23)[C@@H]14 (some centres not stated)	none (no result: pCIP destab)
C#CC[N+]1(C)C2CCC1CC(O)C2 (configuration not stated)	none
O=C1NC(=O)N(Cc2ccco2)C(=O)/C1=C/c1ccc(-c2cccc([N+](=O)[O-])c2)o1	PP1 counter 33 | PP1 confirm 16 | PP5 counter inactive
O=C(C(=O)N1CCOCC1)c1cn(Cc2ccccc2Cl)c2ccccc12	UBC13 inh 54 | Casp3 counter inactive | UBC13 confirm 53
CC(=O)c1ccc(OCC(=O)N2CCCC(N(C)Cc3ccccc3)C2)cc1 (configuration not stated)	none
COCCCNC(=O)c1c(NC(=O)c2ccccc2)n(Cc2ccccc2)c2nc3ccccc3nc12	UBC13 inh 49 (no result: pCIP destab) | Casp3 counter inactive | UBC13 confirm inactive
COC(=O)C1=C(c2ccc(OCc3ccccc3)cc2)C[C@@H]2CC[C@H]1N2C(=O)NC1CCN(Cc2ccccc2)CC1	UBC13 inh 55 (no result: pCIP destab, AI-2 QS modul, T cruzi inh) | Casp3 counter inactive | UBC13 confirm inactive
CCCCCCCSc1cc(OC)c(CCNC)cc1OC	UBC13 inh 51 | Casp3 counter inactive | UBC13 confirm 62
Cc1nccc2c1[nH]c1ccc(Br)cc12	PP1 counter 21 (no result: pCIP destab) | PP1 confirm inactive | PP5 counter inactive
Cc1nn(Cc2ccccc2)c(Cl)c1C(=O)OCC(=O)N1CCCC1	none
CCOc1ccc2c(c1)c(C(C)=O)c(C)n2Cc1ccco1	none
O=C1CN(O)C(c2ccccc2)=c2cc(Cl)ccc2=N1	none
CN(C)[C@@H]1C(=O)C(C(N)=O)=C(O)[C@@]2(O)C(=O)C3=C(O)c4c(O)cccc4[C@@](C)(O)[C@H]3[C@H](O)[C@@H]12	PP1 counter 44 | PP1 confirm 20 | PP5 counter inactive
C/C1=C\[C@@H](C)C/C=C/[C@H]2[C@@H]3O[C@]3(C)[C@@H](C)[C@H]3[C@H](Cc4c[nH]c5ccccc45)NC(=O)[C@]32C(=O)/C=C/C(=O)[C@@H]1O	none
CN(C)CCNC(=O)c1cccn(Cc2cc(C(F)(F)F)cc(C(F)(F)F)c2)c1=O	none
Oc1ccc(-[n+]2c(-c3ccccc3)cc(-c3ccccc3)cc2-c2ccccc2)cc1	none (no result: pCIP destab)
COc1cc2c(c(OC)c1OC)-c1ccc(C(=O)O)cc1[C@@H](NC(C)=O)CC2	none (no result: pCIP destab)
S=C1NCCN1	none
COc1cc2c(c(OC)c1OC)-c1ccc(O)c(=O)cc1[C@@H](N)CC2	UBC13 inh 100 (no result: pCIP destab, AI-2 QS modul, T cruzi inh) | Casp3 counter inactive | UBC13 confirm 93
COC(=O)C1=C(c2cc3ccccc3s2)C[C@@H]2CC[C@H]1N2C(=O)NCCS(C)=O (some centres not stated)	none (no result: pCIP destab)
Clc1ccc(COC(Cn2ccnc2)c2ccc(Cl)cc2Cl)c(Cl)c1 (configuration not stated)	PP1 counter 23 | PP1 confirm 27 | PP5 counter inactive
O=P1(NCCCl)OCCCN1CCCl (configuration not stated)	UBC13 inh 46 (no result: pCIP destab, AI-2 QS modul, T cruzi inh) | Casp3 counter inactive | UBC13 confirm inactive
C=CCN1CCc2cccc3c2[C@H]1Cc1ccc(O)c(O)c1-3	none
NC(N)=Nc1ccc2[nH]c3c(c2c1)C[C@@]1(O)[C@H]2Cc4ccc(O)c5c4[C@@]1(CCN2CC1CC1)[C@H]3O5	UBC13 inh 53 (no result: pCIP destab, AI-2 QS modul, T cruzi inh) | Casp3 counter inactive | UBC13 confirm inactive
CN1C[C@H](CO)C=C2c3cccc4[nH]cc(c34)C[C@H]21	PP1 counter 32 | PP1 confirm inactive | PP5 counter inactive
CN1CCN(c2ccc([N+](=O)[O-])c(SCCO)c2)CC1	none
C[n+]1c(-c2ccccc2)cc(-c2ccc(O)cc2)cc1-c1ccccc1	none
CC12CNCC(C)(CNC1)C2O (configuration not stated)	UBC13 inh 57 | Casp3 counter inactive | UBC13 confirm inactive
CCCCCn1c(=O)c(C(=O)Nc2ncccc2C)c(O)c2ccccc21	PP1 counter 25 | PP1 confirm 22 | PP5 counter inactive
CCCC[N+]1(C)[C@@H]2CC(OC(=O)[C@H](CO)c3ccccc3)C[C@H]1[C@@H]1O[C@@H]12 (some centres not stated)	none
CN(C)P(=O)(C(Cl)=C(N1CCCCC1)N1CCCCC1)N(C)C	none
NC(N)=N/N=C/c1cn(-c2ccccc2)nc1-c1cccs1	PP1 counter 17, UBC13 inh 79 | Casp3 counter inactive | UBC13 confirm 85
O=C(C(=O)N1CCOCC1)c1cn(Cc2ccc(F)cc2)c2ccccc12	UBC13 inh 45 | Casp3 counter inactive | UBC13 confirm inactive
O=C(O)C1C2CCC(O2)C1C(=O)Nc1cccc(Br)c1 (configuration not stated)	PP1 counter 69 | PP1 confirm inactive | PP5 counter 19
